Source: ChEMBL document CHEMBL1132173, “Novel derivatives of 2-pyridinemethylamine as selective, potent, and orally active agonists at 5-HT1A receptors” (J Med Chem, 1999)

Species: Rattus norvegicus
Experiment: Potency to produce a significant inhibition of immobility in rat
Type: functional
Settings: not given
Procedure, shortened: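 Rat forced swim, 5 min test 24 h after a 15 min pre-swim, with oral dose (10 mL/kg) 60 min before the test, n = 10 per dose. Significant response: immobility <138 s, a value seen in <5% of vehicle controls. ED50 by linear interpolation of % responders.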

Structure (SMILES) | ED50
CN(C)CCCN1c2ccccc2CCc2ccccc21 [IMIPRAMINE] | 80 mg/kg
O=C(c1ccc(F)c(Cl)c1)N1CCC(F)(CNCc2cccc(-c3ccco3)n2)CC1 | 0.09 mg/kg

The compounds below were run against T1, 5-hydroxytryptamine receptor 1A (Rattus norvegicus, UniProt P19327) (assay: Binding affinity towards 5-hydroxytryptamine 1A receptor in rat cortex using [3H]8-OH-DPAT as a radioligand). Settings: not given.
T1 sequence (P19327 whole entry): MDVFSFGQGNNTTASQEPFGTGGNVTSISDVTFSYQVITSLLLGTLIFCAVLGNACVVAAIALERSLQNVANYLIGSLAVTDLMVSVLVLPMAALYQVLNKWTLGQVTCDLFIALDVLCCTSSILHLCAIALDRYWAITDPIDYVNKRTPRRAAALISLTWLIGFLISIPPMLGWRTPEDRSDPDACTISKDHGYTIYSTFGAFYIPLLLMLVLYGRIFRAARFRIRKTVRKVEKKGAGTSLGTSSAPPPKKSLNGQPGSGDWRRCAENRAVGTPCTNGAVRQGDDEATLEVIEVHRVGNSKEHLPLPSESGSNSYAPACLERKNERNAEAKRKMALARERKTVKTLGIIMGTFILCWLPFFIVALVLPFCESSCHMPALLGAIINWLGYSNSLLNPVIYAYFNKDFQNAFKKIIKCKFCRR
Procedure, shortened: (§1)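 Rat tissue membranes, competition against radioligand at 23 °C. Nonspecific binding: 5-HT for 5-HT1A (30 min), (+)-butaclamol for D2 (60 min), phentolamine for α1 (30 min). Tris HCl 50 mM pH 7.4 buffers. Filtration through glass-fibre filters, then scintillation counting. Run in triplicate; IC50 by nonlinear regression; Ki by Cheng–Prusoff; mean pKi of three determinations.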

Ki | Structure (SMILES)
0.269 nM | Cc1ccc(C(=O)N2CCC(F)(CNCc3cccc(N(C)C)n3)CC2)cc1Cl
0.794 nM | O=C(c1ccc(Cl)c(Cl)c1)N1CCC(F)(CNCc2cccc(-c3nccs3)n2)CC1
0.302 nM | O=C(c1ccc(Cl)c(Cl)c1)N1CCC(F)(CNCc2cccc(-c3cc[nH]n3)n2)CC1

Each compound was assayed on Rattus norvegicus (assay: Effective intraperitoneal dose in vivo in rat after 15 mins to induce lower lip retraction). Settings: ip, 0.25 h.
Type: functional
Procedure, shortened: (§2)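 Observed in 10 min windows centred 15 and 60 min post-dose, 10 s each minute, scoring lower lip retraction present or absent (0–10).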

Structure (SMILES) | ED50
O=C(c1ccc(F)c(Cl)c1)N1CCC(F)(CNCc2cccc(-c3ccco3)n2)CC1 | 0.08 mg/kg
Cc1ccc(C(=O)N2CCC(F)(CNCc3cccc(N(C)C)n3)CC2)cc1Cl | 0.08 mg/kg
O=C(c1ccc(Cl)c(Cl)c1)N1CCC(F)(CNCc2cccc(-c3nccs3)n2)CC1 | 0.45 mg/kg
O=C(c1ccc(Cl)c(Cl)c1)N1CCC(F)(CNCc2cccc(-c3cc[nH]n3)n2)CC1 | 0.32 mg/kg

These compounds were tested against T2, 5-hydroxytryptamine receptor 1A (Homo sapiens, UniProt P08908) (assay: In vitro effective concentration required to inhibit forskolin-stimulated cAMP levels in HA7 cells expressing human 5-HT1A receptor). Settings: not given.
T2 sequence (P08908 whole entry): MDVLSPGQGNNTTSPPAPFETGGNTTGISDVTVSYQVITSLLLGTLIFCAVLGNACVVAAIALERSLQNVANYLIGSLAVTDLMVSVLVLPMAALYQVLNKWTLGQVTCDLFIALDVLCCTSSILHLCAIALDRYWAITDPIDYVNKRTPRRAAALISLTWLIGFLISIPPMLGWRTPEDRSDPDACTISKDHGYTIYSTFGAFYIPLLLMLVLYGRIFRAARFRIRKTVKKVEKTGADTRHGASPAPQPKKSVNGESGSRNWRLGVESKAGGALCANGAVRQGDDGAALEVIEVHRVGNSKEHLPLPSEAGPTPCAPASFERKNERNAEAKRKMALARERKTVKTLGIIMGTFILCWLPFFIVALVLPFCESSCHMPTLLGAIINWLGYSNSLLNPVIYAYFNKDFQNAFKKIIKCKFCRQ
Type: functional, cell-based
Procedure, shortened: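 HeLa HA7 cells stably expressing human 5-HT1A, at 80–90% confluency, antibiotic-free for 24 h. Preincubated 10 min at RT in DMEM/10 mM Hepes, then drug at 0.1 nM–100 µM with 100 µM forskolin and 100 µM IBMX for 10 min at RT. Stopped with 0.1 N HCl; cAMP by radioimmunoassay as % of forskolin control; pEC50.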

EC50 | Structure (SMILES)
3.47 nM | O=C(c1ccc(F)c(Cl)c1)N1CCC(F)(CNCc2cccc(-c3ccco3)n2)CC1
5.75 nM | Cc1ccc(C(=O)N2CCC(F)(CNCc3cccc(N(C)C)n3)CC2)cc1Cl
22.9 nM | O=C(c1ccc(Cl)c(Cl)c1)N1CCC(F)(CNCc2cccc(-c3nccs3)n2)CC1
1.12 nM | O=C(c1ccc(Cl)c(Cl)c1)N1CCC(F)(CNCc2cccc(-c3cc[nH]n3)n2)CC1

The compounds below were run on Rattus norvegicus (assay: Effective intraperitoneal dose in vivo in rat after 60 mins to induce lower lip retraction). Settings: ip, 1 h.
Type: functional
Procedure, shortened: as §2

Structure (SMILES) | ED50
O=C(c1ccc(F)c(Cl)c1)N1CCC(F)(CNCc2cccc(-c3ccco3)n2)CC1 | 0.11 mg/kg
Cc1ccc(C(=O)N2CCC(F)(CNCc3cccc(N(C)C)n3)CC2)cc1Cl | 0.08 mg/kg
O=C(c1ccc(Cl)c(Cl)c1)N1CCC(F)(CNCc2cccc(-c3nccs3)n2)CC1 | 0.89 mg/kg
O=C(c1ccc(Cl)c(Cl)c1)N1CCC(F)(CNCc2cccc(-c3cc[nH]n3)n2)CC1 | 0.32 mg/kg

These compounds were tested against T3, Adrenergic receptor alpha-1 (Rattus norvegicus, UniProt P15823+P23944+P43140) (assay: Binding affinity towards Alpha-1 adrenergic receptor using prazosin as a radioligand in rat cortex). Settings: not given.
T3 sequence (P15823 whole entry): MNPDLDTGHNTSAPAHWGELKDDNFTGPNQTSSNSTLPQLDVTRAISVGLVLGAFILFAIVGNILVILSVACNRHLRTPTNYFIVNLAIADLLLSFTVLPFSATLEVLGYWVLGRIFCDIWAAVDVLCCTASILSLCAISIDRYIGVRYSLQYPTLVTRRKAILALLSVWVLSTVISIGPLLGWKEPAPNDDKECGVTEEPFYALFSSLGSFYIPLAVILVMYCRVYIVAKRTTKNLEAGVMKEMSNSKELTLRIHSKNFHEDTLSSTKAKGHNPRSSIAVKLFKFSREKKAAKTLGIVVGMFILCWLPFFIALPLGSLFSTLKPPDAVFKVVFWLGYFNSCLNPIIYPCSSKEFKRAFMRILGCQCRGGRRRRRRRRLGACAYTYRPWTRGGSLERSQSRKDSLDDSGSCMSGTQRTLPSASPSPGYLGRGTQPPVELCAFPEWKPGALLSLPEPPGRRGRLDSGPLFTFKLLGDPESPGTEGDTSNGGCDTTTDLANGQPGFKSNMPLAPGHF
T3 sequence (P23944 whole entry): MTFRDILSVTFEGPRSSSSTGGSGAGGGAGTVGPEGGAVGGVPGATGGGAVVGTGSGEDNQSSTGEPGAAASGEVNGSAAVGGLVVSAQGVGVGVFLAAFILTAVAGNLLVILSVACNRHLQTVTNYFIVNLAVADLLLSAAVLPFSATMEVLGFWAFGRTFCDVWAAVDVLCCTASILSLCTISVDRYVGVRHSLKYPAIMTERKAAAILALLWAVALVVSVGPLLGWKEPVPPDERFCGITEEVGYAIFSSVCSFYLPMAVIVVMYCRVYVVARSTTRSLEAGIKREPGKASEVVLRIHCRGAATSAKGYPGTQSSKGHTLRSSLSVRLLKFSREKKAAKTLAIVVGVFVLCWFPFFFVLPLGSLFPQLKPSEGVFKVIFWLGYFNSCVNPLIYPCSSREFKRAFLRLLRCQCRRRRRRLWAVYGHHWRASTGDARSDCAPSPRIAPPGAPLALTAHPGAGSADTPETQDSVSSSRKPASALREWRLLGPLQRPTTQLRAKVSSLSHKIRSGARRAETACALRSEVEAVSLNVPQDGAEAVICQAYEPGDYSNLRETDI
T3 sequence (P43140 whole entry): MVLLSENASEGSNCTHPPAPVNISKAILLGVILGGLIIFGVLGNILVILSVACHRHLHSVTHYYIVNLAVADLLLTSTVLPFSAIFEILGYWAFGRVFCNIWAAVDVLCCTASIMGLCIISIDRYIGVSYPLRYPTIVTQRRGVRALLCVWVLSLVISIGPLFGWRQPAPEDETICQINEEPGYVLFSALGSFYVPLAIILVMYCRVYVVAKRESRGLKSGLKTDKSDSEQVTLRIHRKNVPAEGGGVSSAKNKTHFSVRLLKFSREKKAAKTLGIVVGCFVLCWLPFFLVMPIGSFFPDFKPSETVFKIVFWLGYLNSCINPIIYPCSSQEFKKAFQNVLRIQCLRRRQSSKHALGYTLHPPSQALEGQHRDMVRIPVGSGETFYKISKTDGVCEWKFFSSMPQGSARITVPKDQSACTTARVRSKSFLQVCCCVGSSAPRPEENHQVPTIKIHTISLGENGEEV
Procedure, shortened: as §1

Log Ki | Structure (SMILES)
-6.12 | O=C(c1ccc(F)c(Cl)c1)N1CCC(F)(CNCc2cccc(-c3ccco3)n2)CC1
-6.86 | Cc1ccc(C(=O)N2CCC(F)(CNCc3cccc(N(C)C)n3)CC2)cc1Cl
-6.26 | O=C(c1ccc(Cl)c(Cl)c1)N1CCC(F)(CNCc2cccc(-c3nccs3)n2)CC1
-6.1 | O=C(c1ccc(Cl)c(Cl)c1)N1CCC(F)(CNCc2cccc(-c3cc[nH]n3)n2)CC1

The compounds below were run on Rattus norvegicus (assay: Induction of lower lip retraction in rat 60 min after administration, effective peroral dose determined in vivo). Settings: po, 1 h.
Type: functional
Procedure, shortened: as §2

Structure (SMILES) | ED50
O=C(c1ccc(F)c(Cl)c1)N1CCC(F)(CNCc2cccc(-c3ccco3)n2)CC1 | 0.32 mg/kg
Cc1ccc(C(=O)N2CCC(F)(CNCc3cccc(N(C)C)n3)CC2)cc1Cl | 0.32 mg/kg
O=C(c1ccc(Cl)c(Cl)c1)N1CCC(F)(CNCc2cccc(-c3nccs3)n2)CC1 | 1.3 mg/kg
O=C(c1ccc(Cl)c(Cl)c1)N1CCC(F)(CNCc2cccc(-c3cc[nH]n3)n2)CC1 | 1.3 mg/kg

What follows are compounds tested against D(2) dopamine receptor (Rattus norvegicus, UniProt P61169) (assay: Binding affinity towards Dopamine receptor D2 in rat striatum using YM-09151-2 as a radioligand). Settings: not given.
Sequence of D(2) dopamine receptor (P61169 whole entry): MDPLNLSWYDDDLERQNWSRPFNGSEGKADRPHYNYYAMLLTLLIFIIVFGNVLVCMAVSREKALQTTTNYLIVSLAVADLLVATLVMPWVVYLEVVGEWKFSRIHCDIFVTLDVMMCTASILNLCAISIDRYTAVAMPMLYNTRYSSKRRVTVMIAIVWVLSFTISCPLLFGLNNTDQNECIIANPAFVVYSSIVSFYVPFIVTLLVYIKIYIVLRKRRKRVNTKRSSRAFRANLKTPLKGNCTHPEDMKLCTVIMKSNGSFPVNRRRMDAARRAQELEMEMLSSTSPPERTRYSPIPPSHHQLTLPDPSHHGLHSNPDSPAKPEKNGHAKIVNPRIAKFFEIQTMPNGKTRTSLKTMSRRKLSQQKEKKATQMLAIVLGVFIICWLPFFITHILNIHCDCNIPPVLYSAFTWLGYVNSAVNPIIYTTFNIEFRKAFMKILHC
Type: tissue-based
Procedure, shortened: as §1

Ki | Structure (SMILES)
129 nM | Cc1ccc(C(=O)N2CCC(F)(CNCc3cccc(N(C)C)n3)CC2)cc1Cl
3390 nM | O=C(c1ccc(Cl)c(Cl)c1)N1CCC(F)(CNCc2cccc(-c3nccs3)n2)CC1
4070 nM | O=C(c1ccc(Cl)c(Cl)c1)N1CCC(F)(CNCc2cccc(-c3cc[nH]n3)n2)CC1

Species: Rattus norvegicus
Experiment: Maximum inhibition of immobility in the rat (Expressed as percentage of immobility observed in vehicle controls)
Type: functional
Settings: not given
Procedure, shortened: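 Rat forced swim: 15 min pre-swim in 17 cm water at 25 °C, then 5 min test 24 h later with blind scoring of immobility. Oral dosing (10 mL/kg) 60 min before the test, n = 10 per dose. Inhibition is the difference in median immobility from vehicle controls, as % of the control median.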

Structure (SMILES) | Inhibition
CN(C)CCCN1c2ccccc2CCc2ccccc21 [IMIPRAMINE] | 31%
O=C(c1ccc(F)c(Cl)c1)N1CCC(F)(CNCc2cccc(-c3ccco3)n2)CC1 | >80%
